ChEMBL document CHEMBL1275445, “Low beta-lactamase-negative ampicillin-resistant Haemophilus influenzae strains are best detected by testing amoxicillin susceptibility by the broth microdilution method” (2008)
≈ marks a conversion by molar mass, not a printed value.

Key:
Assay type in all cases: functional
Haemophilus influenzae [1] = assay: Antibacterial activity against Beta-lactamase negative Haemophilus influenzae harboring fst1 mutant gene assessed as resistant isolates after 20 to 24 hrs by Etest method
Procedure, shortened: (§1)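 Etest on clinical H. influenzae isolates genotyped by ftsI/blaTEM sequencing. Overnight chocolate-agar colonies were suspended in saline to McFarland 0.5 and swabbed confluently onto 150-mm agar plates. Strips were placed radially, then plates incubated at 35°C in 5% CO2 for 20 to 24 h. MIC read where the inhibition ellipse meets the strip. Values rounded up to the next log2 step.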

Haemophilus influenzae [2] = assay: Antibacterial activity against Beta-lactamase negative Haemophilus influenzae harboring fst1 mutant gene assessed as susceptible isolates after 20 to 24 hrs by Etest method; procedure, shortened: as §1
Haemophilus influenzae [3] = assay: Antibacterial activity against Beta-lactamase positive Haemophilus influenzae assessed as resistant isolates after 20 to 24 hrs by Etest method; procedure, shortened: as §1
Haemophilus influenzae [4] = assay: Antibacterial activity against Beta-lactamase negative Haemophilus influenzae isolate after 20 to 24 hrs by broth microdilution method
Procedure, shortened: (§2)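 Broth microdilution per CLSI on clinical H. influenzae isolates genotyped by ftsI/blaTEM PCR and sequencing. Medium: Mueller-Hinton broth with HTM supplement and yeast extract (5%). Inoculum about 5 x 10^5 CFU/ml, confirmed by colony counts on chocolate agar. Incubation 35°C, 20 to 24 h, 5% CO2. MIC was the lowest concentration inhibiting growth. Amoxicillin-clavulanic acid tested at 2:1. β-lactamase status determined by nitrocefin test.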

Haemophilus influenzae [5] = assay: Antibacterial activity against Beta-lactamase negative Haemophilus influenzae harboring fst1 mutant gene assessed as susceptible isolates after 20 to 24 hrs by broth microdilution method; procedure, shortened: as §2
Haemophilus influenzae [6] = assay: Antibacterial activity against Beta-lactamase positive Haemophilus influenzae isolate harboring fst1 mutant gene after 20 to 24 hrs by broth microdilution method; procedure, shortened: as §2
Haemophilus influenzae [7] = assay: Antibacterial activity against Beta-lactamase negative Haemophilus influenzae assessed as resistant isolates after 20 to 24 hrs by Etest method
Haemophilus influenzae [8] = assay: Antibacterial activity against Beta-lactamase positive Haemophilus influenzae assessed as susceptible isolates after 20 to 24 hrs by Etest method
Procedure, shortened: (§3)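 Confluent swab of agar plates with saline suspension of overnight chocolate-agar colonies at McFarland 0.5; Etest strips placed radially; 35°C, 5% CO2, 20–24 h. MIC read where the inhibition ellipse meets the strip, rounded up to next log2 concentration. β-lactamase status by nitrocephin chromogenic cephalosporin test; genotype by ftsI/blaTEM sequencing.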

Haemophilus influenzae [9] = assay: Antibacterial activity against Beta-lactamase positive Haemophilus influenzae isolate after 20 to 24 hrs by broth microdilution method
Procedure, shortened: (§4)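 CLSI broth microdilution in Mueller-Hinton broth with HTM supplement and yeast extract (5%), inoculum about 5 x 10^5 CFU/ml (checked by colony counts on chocolate agar); 35°C, 20–24 h in 5% CO2. MIC = lowest concentration inhibiting growth; amoxicillin-clavulanic acid at 2:1. β-lactamase status by nitrocephin test.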

Haemophilus influenzae [10] = assay: Antibacterial activity against Beta-lactamase positive Haemophilus influenzae harboring fst1 mutant gene assessed as resistant isolates after 20 to 24 hrs by Etest method; procedure, shortened: as §1
Haemophilus influenzae [11] = assay: Antibacterial activity against Beta-lactamase positive Haemophilus influenzae isolate harboring fst1 mutant gene after 20 to 24 hrs by Etest method; procedure, shortened: as §1
Haemophilus influenzae [12] = assay: Antibacterial activity against Beta-lactamase negative Haemophilus influenzae harboring fst1 mutant gene assessed as resistant isolates after 20 to 24 hrs by broth microdilution method; procedure, shortened: as §2
Haemophilus influenzae [13] = assay: Antibacterial activity against Beta-lactamase negative Haemophilus influenzae isolate harboring fst1 mutant gene after 20 to 24 hrs by broth microdilution method; procedure, shortened: as §2
Haemophilus influenzae [14] = assay: Antibacterial activity against Beta-lactamase positive Haemophilus influenzae harboring fst1 mutant gene assessed as susceptible isolates after 20 to 24 hrs by Etest method; procedure, shortened: as §1
Haemophilus influenzae [15] = assay: Antibacterial activity against Beta-lactamase positive Haemophilus influenzae assessed as resistant isolates after 20 to 24 hrs by broth microdilution method; procedure, shortened: as §2
Haemophilus influenzae [16] = assay: Antibacterial activity against Beta-lactamase negative Haemophilus influenzae isolate after 20 to 24 hrs by Etest method; procedure, shortened: as §1
Haemophilus influenzae [17] = assay: Antibacterial activity against Beta-lactamase positive Haemophilus influenzae assessed as susceptible isolates after 20 to 24 hrs by broth microdilution method; procedure, shortened: as §2
Haemophilus influenzae [18] = assay: Antibacterial activity against Beta-lactamase negative Haemophilus influenzae isolate harboring fst1 mutant gene after 20 to 24 hrs by Etest method; procedure, shortened: as §1
Haemophilus influenzae [19] = assay: Antibacterial activity against Beta-lactamase positive Haemophilus influenzae harboring fst1 mutant gene assessed as susceptible isolates after 20 to 24 hrs by broth microdilution method; procedure, shortened: as §2
Haemophilus influenzae [20] = assay: Antibacterial activity against Beta-lactamase negative Haemophilus influenzae assessed as resistant isolates after 20 to 24 hrs by broth microdilution method; procedure, shortened: as §2
Haemophilus influenzae [21] = assay: Antibacterial activity against Beta-lactamase positive Haemophilus influenzae isolate after 20 to 24 hrs by Etest method; procedure, shortened: as §1
Haemophilus influenzae [22] = assay: Antibacterial activity against Beta-lactamase positive Haemophilus influenzae harboring fst1 mutant gene assessed as resistant isolates after 20 to 24 hrs by broth microdilution method; procedure, shortened: as §2
Haemophilus influenzae [23] = assay: Antibacterial activity against Beta-lactamase negative Haemophilus influenzae assessed as susceptible isolates after 20 to 24 hrs by broth microdilution method; procedure, shortened: as §4
Haemophilus influenzae [24] = assay: Antibacterial activity against Beta-lactamase negative Haemophilus influenzae assessed as susceptible isolates after 20 to 24 hrs by Etest method; procedure, shortened: as §3
Haemophilus influenzae [25] = assay: Antibacterial activity against Beta-lactamase positive Haemophilus influenzae isolate after 20 to 24 hrs by broth microdilution method in presence of clavulanic acid
Procedure, shortened: (§5)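 Broth microdilution per CLSI, with plates incubated in 5% CO2. Mueller-Hinton broth with HTM supplement and yeast extract (5%). Inoculum about 5 x 10^5 CFU/ml, checked by colony counts on chocolate agar. Amoxicillin-clavulanic acid at 2:1 ratio. 35°C, 20 to 24 h. MIC is the lowest concentration inhibiting growth. Isolates genotyped for ftsI/blaTEM by sequencing; β-lactamase by nitrocefin test.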

Haemophilus influenzae [26] = assay: Antibacterial activity against Beta-lactamase negative Haemophilus influenzae isolate harboring fst1 mutant gene after 20 to 24 hrs by Etest method in presence of clavulanic acid
Procedure, shortened: (§6)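 Etest on clinical H. influenzae isolates genotyped for ftsI and blaTEM by PCR and sequencing; β-lactamase status by nitrocefin chromogenic test. Colonies from overnight chocolate agar suspended in saline to McFarland 0.5, swabbed confluently onto 150-mm agar plates, strips placed radially; 35°C, 5% CO2, 20 to 24 h. MIC read where inhibition ellipse meets strip, rounded up to next log2 concentration.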

Haemophilus influenzae [27] = assay: Antibacterial activity against Beta-lactamase positive Haemophilus influenzae isolate harboring fst1 mutant gene after 20 to 24 hrs by broth microdilution method in presence of clavulanic acid; procedure, shortened: as §5
Haemophilus influenzae [28] = assay: Antibacterial activity against Beta-lactamase negative Haemophilus influenzae isolate harboring fst1 mutant gene after 20 to 24 hrs by broth microdilution method in presence of clavulanic acid; procedure, shortened: as §5
Haemophilus influenzae [29] = assay: Antibacterial activity against Beta-lactamase positive Haemophilus influenzae isolate after 20 to 24 hrs by Etest method in presence of clavulanic acid; procedure, shortened: as §6
Haemophilus influenzae [30] = assay: Antibacterial activity against Beta-lactamase negative Haemophilus influenzae isolate after 20 to 24 hrs by broth microdilution method in presence of clavulanic acid; procedure, shortened: as §5
Haemophilus influenzae [31] = assay: Antibacterial activity against Beta-lactamase positive Haemophilus influenzae isolate harboring fst1 mutant gene after 20 to 24 hrs by Etest method in presence of clavulanic acid; procedure, shortened: as §6
Haemophilus influenzae [32] = assay: Antibacterial activity against Beta-lactamase negative Haemophilus influenzae isolate after 20 to 24 hrs by Etest method in presence of clavulanic acid; procedure, shortened: as §6
Haemophilus influenzae [33] = assay: Antibacterial activity against Beta-lactamase negative ampicillin-resistant Haemophilus influenzae isolate with SSN motif mutation after 20 to 24 hrs by broth microdilution method; procedure, shortened: as §2
Haemophilus influenzae [34] = assay: Antibacterial activity against Beta-lactamase negative ampicillin-resistant Haemophilus influenzae isolate with SSN motif mutation after 20 to 24 hrs by disk diffusion method using <=29 mm disk
Procedure, shortened: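 Disk diffusion per CLSI on HTM base with HTM supplement and yeast extract (5%). Inoculum McFarland 0.5. Incubation 20 to 24 h at 35°C in 5% CO2. Cefixime disk 5 µg. Isolates genotyped for ftsI (SSN motif) by PCR and sequencing. Zone diameter measured.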

Haemophilus influenzae [35] = assay: Antibacterial activity against Beta-lactamase negative ampicillin-resistant Haemophilus influenzae isolate with SSN motif mutation after 20 to 24 hrs by Etest method; procedure, shortened: as §1
Haemophilus influenzae [36] = assay: Antibacterial activity against Beta-lactamase negative Haemophilus influenzae with PBP3 mutation

| Structure (SMILES) | Activity (Haemophilus influenzae [2]) [%] | Activity (Haemophilus influenzae [3]) [%] | MIC50 (Haemophilus influenzae [4]) [µg/mL] | MIC90 (Haemophilus influenzae [4]) [µg/mL] | Activity (Haemophilus influenzae [5]) [%] | Activity (Haemophilus influenzae [8]) [%] | MIC50 (Haemophilus influenzae [9]) [µg/mL] | MIC90 (Haemophilus influenzae [9]) [µg/mL] | MIC50 (Haemophilus influenzae [11]) [µg/mL] | MIC90 (Haemophilus influenzae [11]) [µg/mL] | Activity (Haemophilus influenzae [12]) [%] | MIC50 (Haemophilus influenzae [13]) [µg/mL] | MIC90 (Haemophilus influenzae [13]) [µg/mL] | MIC50 (Haemophilus influenzae [16]) [µg/mL] | MIC90 (Haemophilus influenzae [16]) [µg/mL] | Activity (Haemophilus influenzae [17]) [%] | MIC50 (Haemophilus influenzae [18]) [µg/mL] | MIC90 (Haemophilus influenzae [18]) [µg/mL] | MIC50 (Haemophilus influenzae [21]) [µg/mL] | MIC90 (Haemophilus influenzae [21]) [µg/mL] | other results |
| --- | --- | --- | --- | --- | --- | --- | --- | --- | --- | --- | --- | --- | --- | --- | --- | --- | --- | --- | --- | --- | --- |
| N[C@@H](C(=O)N[C@@H]1C(=O)N2C(C(=O)O)=C(Cl)CS[C@H]12)c1ccccc1 [CEFACLOR ANHYDROUS] | 76.5 | 0 | 2 (≈ 5.44 µM) | 4 (≈ 10.9 µM) | 94.1 | 100 | 8 (≈ 21.8 µM) | 16 (≈ 43.5 µM) | 4 (≈ 10.9 µM) | 32 (≈ 87 µM) | 0 | 8 (≈ 21.8 µM) | 8 (≈ 21.8 µM) | 1 (≈ 2.72 µM) | 2 (≈ 5.44 µM) | 0 | 4 (≈ 10.9 µM) | 16 (≈ 43.5 µM) | 1 (≈ 2.72 µM) | 2 (≈ 5.44 µM) | Activity (Haemophilus influenzae [1]): 5.9%; MIC50 (Haemophilus influenzae [6]): 8 µg/mL (≈ 21.8 µM); MIC90 (Haemophilus influenzae [6]): 16 µg/mL (≈ 43.5 µM); Activity (Haemophilus influenzae [7]): 0%; Activity (Haemophilus influenzae [10]): 20%; Activity (Haemophilus influenzae [14]): 73.3%; Activity (Haemophilus influenzae [15]): 5%; Activity (Haemophilus influenzae [19]): 80%; Activity (Haemophilus influenzae [20]): 0%; MIC (Haemophilus influenzae [21]): 1 µg/mL (≈ 2.72 µM); Activity (Haemophilus influenzae [22]): 0%; Activity (Haemophilus influenzae [23]): 100%; Activity (Haemophilus influenzae [24]): 100% |
| CC1(C)S[C@@H]2[C@H](NC(=O)[C@H](N)c3ccc(O)cc3)C(=O)N2[C@H]1C(=O)O [AMOXICILLIN] | 67.6 | 85 | 0.5 (≈ 1.37 µM) | 0.5 (≈ 1.37 µM) | 20.6 | 5 | ≥ 64 | ≥ 64 | 32 (≈ 87.6 µM) | 64 (≈ 175 µM) | 35.3 | 2 (≈ 5.47 µM) | 4 (≈ 10.9 µM) | 0.5 (≈ 1.37 µM) | 0.5 (≈ 1.37 µM) | 0 | 1 (≈ 2.74 µM) | 2 (≈ 5.47 µM) | 4 (≈ 10.9 µM) | 16 (≈ 43.8 µM) | MIC (Haemophilus influenzae [4]): 0.5 µg/mL (≈ 1.37 µM); MIC (Haemophilus influenzae [6]): ≥ 32 µg/mL; MIC (Haemophilus influenzae [25]): 0.25 µg/mL; MIC (Haemophilus influenzae [26]): 0.25 µg/mL; MIC (Haemophilus influenzae [27]): 1 µg/mL; MIC (Haemophilus influenzae [28]): 0.5 µg/mL; MIC (Haemophilus influenzae [29]): 0.25 µg/mL; MIC (Haemophilus influenzae [30]): 0.5 µg/mL; MIC (Haemophilus influenzae [31]): 0.5 µg/mL; MIC (Haemophilus influenzae [32]): 0.25 µg/mL; Activity (Haemophilus influenzae [23]): 100%; Activity (Haemophilus influenzae [24]): 100% |
| C=CC1=C(C(=O)O)N2C(=O)[C@@H](NC(=O)/C(=N\OCC(=O)O)c3csc(N)n3)[C@H]2SC1 [CEFIXIME] | – | – | – | – | – | – | – | – | – | – | – | – | – | – | – | – | – | – | – | – | MIC (Haemophilus influenzae [33]): ≥ 0.5 µg/mL; MIC (Haemophilus influenzae [34]): ≥ 0.5 µg/mL; MIC (Haemophilus influenzae [35]): ≥ 0.5 µg/mL |
| CC1(C)S[C@@H]2[C@H](NC(=O)[C@H](N)c3ccccc3)C(=O)N2[C@H]1C(=O)O [AMPICILLIN] | 88.2 | 85 | ≤ 0.25 | 0.5 (≈ 1.43 µM) | 76.5 | 5 | ≥ 32 | ≥ 32 | 32 (≈ 91.6 µM) | 64 (≈ 183 µM) | 2.9 | 1 (≈ 2.86 µM) | 2 (≈ 5.72 µM) | 0.25 (≈ 0.715 µM) | 0.5 (≈ 1.43 µM) | 0 | 1 (≈ 2.86 µM) | 2 (≈ 5.72 µM) | 4 (≈ 11.4 µM) | 16 (≈ 45.8 µM) | MIC (Haemophilus influenzae [4]): ≤ 0.25 µg/mL; MIC (Haemophilus influenzae [6]): ≥ 32 µg/mL; MIC (Haemophilus influenzae [36]): >=2 ug; Activity (Haemophilus influenzae [23]): 100%; Activity (Haemophilus influenzae [24]): 100% |
